Molecular target: Cytochrome P450 3A4 (Homo sapiens, UniProt P08684)
Test: Binding affinity to C-terminal four-histidine tagged human CYP3A4delta3 to 24 residues expressed in Escherichia coli assessed as spectral dissociation constant by spectrophotometric method
How it was run: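 Purified recombinant CYP3A4 titrated in 50 mM phosphate pH 7.4 with 20% glycerol and 1 mM DTT, adding small aliquots of compound in DMSO (final solvent <2%). Absorbance spectra recorded on a spectrophotometer. Ks obtained by one- or two-site saturation fitting of absorbance change versus ligand concentration.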

Sequence of Cytochrome P450 3A4 (P08684 whole entry, the tested form may be a part): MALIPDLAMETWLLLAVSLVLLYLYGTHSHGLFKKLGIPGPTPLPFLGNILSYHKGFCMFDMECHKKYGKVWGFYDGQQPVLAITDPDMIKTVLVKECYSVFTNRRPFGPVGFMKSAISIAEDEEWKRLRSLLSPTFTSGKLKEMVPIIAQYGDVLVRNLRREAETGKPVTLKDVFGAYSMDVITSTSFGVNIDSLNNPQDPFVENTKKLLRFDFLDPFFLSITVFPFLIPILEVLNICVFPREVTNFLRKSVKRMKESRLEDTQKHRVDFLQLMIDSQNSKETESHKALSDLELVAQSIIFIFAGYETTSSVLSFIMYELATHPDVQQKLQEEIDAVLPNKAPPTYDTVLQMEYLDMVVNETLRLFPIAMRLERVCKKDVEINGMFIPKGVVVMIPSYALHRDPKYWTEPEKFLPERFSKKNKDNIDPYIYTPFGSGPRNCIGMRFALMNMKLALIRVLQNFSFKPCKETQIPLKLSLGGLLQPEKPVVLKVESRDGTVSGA

SMILES | Kd [µM]
CC(C)(C)OC(=O)NCCCCCC(=O)NCc1cccnc1 | 105
c1ccncc1 [CHEBI:16227] | 4500
